Data reported in ChEMBL document CHEMBL2407059, “Discovery and characterization of carbamothioylacrylamides as EP2 selective antagonists” (ACS Med Chem Lett, 2013).
pIC50: −log10 of the molar value. Values after ≈ are worked out from the molar mass of the structure shown. Active and inactive are the calls of the source. The rule behind the calls is not given here.

Tests used:
C6 = assay: Cytotoxicity against rat C6 cells after 48 hrs; format: cell-based; details: c6, 48 h
How it was run: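 C6G cells are incubated with compound for 48 h, then cell viability is measured and CC50 derived.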

[1] = target: Prostacyclin receptor (Homo sapiens) (UniProt P43119); assay: Antagonist activity at human IP receptor overexpressed in rat C6 cells assessed as inhibition of iloprost-induced cAMP accumulation incubated for 10 mins prior to iloprost addition measured after 40 mins by TR-FRET assay; format: functional, cell-based
Sequence of Prostacyclin receptor (Homo sapiens) (P43119 whole entry): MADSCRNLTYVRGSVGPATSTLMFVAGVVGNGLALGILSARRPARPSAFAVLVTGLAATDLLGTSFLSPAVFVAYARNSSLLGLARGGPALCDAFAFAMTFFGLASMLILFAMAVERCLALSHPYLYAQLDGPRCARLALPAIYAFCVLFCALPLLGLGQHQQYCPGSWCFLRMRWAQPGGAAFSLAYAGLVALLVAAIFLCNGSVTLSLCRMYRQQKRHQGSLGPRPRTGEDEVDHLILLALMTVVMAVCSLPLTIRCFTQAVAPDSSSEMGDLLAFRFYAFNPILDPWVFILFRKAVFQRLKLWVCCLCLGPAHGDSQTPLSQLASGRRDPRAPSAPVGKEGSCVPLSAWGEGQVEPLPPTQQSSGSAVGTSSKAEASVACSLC

[2] = target: T1, Prostaglandin D2 receptor (Homo sapiens) (UniProt Q13258); assay: Antagonist activity at human DP1 receptor overexpressed in rat C6 cells assessed as inhibition of BW245C-induced cAMP accumulation incubated for 10 mins prior to BW245C addition measured after 40 mins by TR-FRET assay; format: functional, cell-based
T1 sequence (whole entry): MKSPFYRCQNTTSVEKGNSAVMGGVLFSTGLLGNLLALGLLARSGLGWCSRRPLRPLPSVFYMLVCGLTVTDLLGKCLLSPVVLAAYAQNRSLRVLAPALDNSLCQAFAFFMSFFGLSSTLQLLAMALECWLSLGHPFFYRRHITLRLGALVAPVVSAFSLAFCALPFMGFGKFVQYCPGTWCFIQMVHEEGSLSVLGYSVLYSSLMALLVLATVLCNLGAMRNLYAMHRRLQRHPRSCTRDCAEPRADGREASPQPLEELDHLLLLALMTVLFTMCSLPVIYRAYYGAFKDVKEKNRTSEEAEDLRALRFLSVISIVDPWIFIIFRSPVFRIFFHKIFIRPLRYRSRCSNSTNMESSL

[3] = target: Prostaglandin E2 receptor EP4 subtype (Homo sapiens) (UniProt P35408); assay: Antagonist activity at human EP4 receptor overexpressed in rat C6 cells assessed as inhibition of PGE2-induced cAMP accumulation incubated for 10 mins prior to PGE2 addition measured after 40 mins by TR-FRET assay; format: functional, cell-based
Sequence of Prostaglandin E2 receptor EP4 subtype (Homo sapiens) (P35408 whole entry): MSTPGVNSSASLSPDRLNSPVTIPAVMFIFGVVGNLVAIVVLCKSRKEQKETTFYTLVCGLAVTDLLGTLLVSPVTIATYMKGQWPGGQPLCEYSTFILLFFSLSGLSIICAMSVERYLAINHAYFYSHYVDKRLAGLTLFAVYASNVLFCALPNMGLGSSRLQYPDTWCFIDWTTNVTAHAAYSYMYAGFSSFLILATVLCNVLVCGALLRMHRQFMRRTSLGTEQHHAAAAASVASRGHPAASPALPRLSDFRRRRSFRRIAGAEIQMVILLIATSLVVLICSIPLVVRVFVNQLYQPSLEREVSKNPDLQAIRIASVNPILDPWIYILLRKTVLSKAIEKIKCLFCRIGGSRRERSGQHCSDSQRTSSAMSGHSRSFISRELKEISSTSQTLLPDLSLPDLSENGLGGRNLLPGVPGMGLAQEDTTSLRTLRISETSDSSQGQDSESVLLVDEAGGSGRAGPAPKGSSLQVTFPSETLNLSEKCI

[4] = target: T2, Prostaglandin E2 receptor EP2 subtype (Homo sapiens, UniProt P43116); assay: Competitive antagonist activity at human EP2 receptor overexpressed in rat C6 cells by Schild plot analysis; format: cell-based
T2 sequence (P43116 whole entry): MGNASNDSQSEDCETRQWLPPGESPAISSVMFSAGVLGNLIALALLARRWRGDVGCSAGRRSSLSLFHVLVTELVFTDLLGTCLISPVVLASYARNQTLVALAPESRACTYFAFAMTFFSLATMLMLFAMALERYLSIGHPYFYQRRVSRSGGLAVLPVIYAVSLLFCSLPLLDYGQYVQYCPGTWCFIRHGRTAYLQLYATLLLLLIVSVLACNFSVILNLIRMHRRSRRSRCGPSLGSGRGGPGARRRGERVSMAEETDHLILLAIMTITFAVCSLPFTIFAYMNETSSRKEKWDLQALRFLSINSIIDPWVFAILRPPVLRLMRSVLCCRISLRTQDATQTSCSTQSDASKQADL

[5] = Metabolic stability in mouse liver microsomes assessed as compound remaining at 1 to 10 uM after 60 mins; format: ADME, Microsome; details: read-out: Stability
[6] = Metabolic stability in human liver microsomes assessed as compound remaining at 1 to 10 uM after 60 mins; format: ADME, Microsome; details: read-out: Stability
[7] = Plasma concentration in C57BL/6 mouse at 5 mg/kg, ip after 30 mins; format: ADME, organism-based; design: dose 5 mg/kg, route intraperitoneal
How it was run: (§1)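 Female C57BL/6 mice dosed 10 mg/kg by oral gavage or 5 mg/kg i.p. in 10% DMSO/70% PEG400/20% sterile water. Blood drawn at five time points from 0.5 to 8 h and processed to plasma. Compound concentration in plasma measured; n = 3 mice per time point, mean ± SEM.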

Brain [8] = assay: Drug uptake in C57BL/6 mouse brain at 10 mg/kg, po after 1 to 2 hrs; format: ADME, organism-based; design: dose 10 mg/kg, route oral; details: in vivo
How it was run: (§2)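 Female C57BL/6 mice dosed 10 mg/kg by oral gavage or 5 mg/kg i.p. (10 mg/kg i.p. also examined for brain) in vehicle of 10% DMSO, 70% PEG400, 20% sterile water. Brain tissue collected at 1 and 2 h post-dose; brain-to-plasma ratio reported.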

[9] = target: Prostaglandin E2 receptor EP2 subtype (Mus musculus) (UniProt Q62053); assay: Inhibition of EP2 receptor-mediated mouse P388D1 macrophage activation assessed as inhibition of butaprost-induced IL-12 mRNA expression at 10 uM incubated for 1 hr prior to butaprost-challenge measured after 2 hrs by qRT-PCR analysis
Sequence of Prostaglandin E2 receptor EP2 subtype (Mus musculus) (Q62053 whole entry): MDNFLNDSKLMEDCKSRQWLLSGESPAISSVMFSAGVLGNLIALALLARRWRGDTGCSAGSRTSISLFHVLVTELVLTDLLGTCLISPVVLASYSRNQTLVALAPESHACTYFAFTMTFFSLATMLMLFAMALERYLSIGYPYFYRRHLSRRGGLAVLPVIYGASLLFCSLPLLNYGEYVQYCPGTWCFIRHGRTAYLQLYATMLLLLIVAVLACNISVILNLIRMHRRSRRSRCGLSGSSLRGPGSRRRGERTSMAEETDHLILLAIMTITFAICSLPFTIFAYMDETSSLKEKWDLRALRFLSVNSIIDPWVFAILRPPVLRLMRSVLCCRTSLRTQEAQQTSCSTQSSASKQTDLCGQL
How it was run: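 P388D1 macrophage line pretreated 1 h with test agent at 10 μM or vehicle, then stimulated with the EP2-selective agonist butaprost (10 μM) for 2 h. Inflammatory mediator mRNA quantified by qRT-PCR. n = 3–4, mean ± SEM, one-way ANOVA with post hoc Bonferroni test.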

Nucleic Acid = assay: Ratio of drug level in brain to plasma in C57BL/6 mouse at 10 mg/kg, ip; format: ADME, organism-based; design: dose 10 mg/kg, route intraperitoneal
How it was run: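 Female C57BL/6 mice dosed 10 mg/kg i.p. Plasma prepared from blood, and brain tissue collected at 1 h. Brain-to-plasma concentration ratio calculated from the two levels.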

Brain [10] = assay: Drug uptake in C57BL/6 mouse brain at 10 mg/kg, ip after 1 hr; format: ADME, organism-based; design: dose 10 mg/kg, route intraperitoneal; details: in vivo; how it was run: as §2
[11] = target: Prostaglandin E2 receptor EP2 subtype (Mus musculus) (UniProt Q62053); assay: Inhibition of EP2 receptor-mediated mouse P388D1 macrophage activation assessed as inhibition of butaprost-induced IL-23 mRNA expression at 10 uM incubated for 1 hr prior to butaprost-challenge measured after 2 hrs by qRT-PCR analysis
How it was run: (§3)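 P388D1 mouse macrophages pretreated 1 h with 10 μM antagonist or vehicle, then stimulated 2 h with EP2-selective agonist butaprost (10 μM). Inflammatory mediator mRNA quantified by qRT-PCR; n = 3–4, mean ± SEM, one-way ANOVA with post hoc Bonferroni test.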

[12] = target: Beta-2 adrenergic receptor (Homo sapiens) (UniProt P07550); assay: Inhibition of beta2-adrenergic receptor (unknown origin) overexpressed in rat C6G cells up to 40 uM by TR-FRET assay; format: cell-based
Sequence of Beta-2 adrenergic receptor (Homo sapiens) (P07550 whole entry, looked up): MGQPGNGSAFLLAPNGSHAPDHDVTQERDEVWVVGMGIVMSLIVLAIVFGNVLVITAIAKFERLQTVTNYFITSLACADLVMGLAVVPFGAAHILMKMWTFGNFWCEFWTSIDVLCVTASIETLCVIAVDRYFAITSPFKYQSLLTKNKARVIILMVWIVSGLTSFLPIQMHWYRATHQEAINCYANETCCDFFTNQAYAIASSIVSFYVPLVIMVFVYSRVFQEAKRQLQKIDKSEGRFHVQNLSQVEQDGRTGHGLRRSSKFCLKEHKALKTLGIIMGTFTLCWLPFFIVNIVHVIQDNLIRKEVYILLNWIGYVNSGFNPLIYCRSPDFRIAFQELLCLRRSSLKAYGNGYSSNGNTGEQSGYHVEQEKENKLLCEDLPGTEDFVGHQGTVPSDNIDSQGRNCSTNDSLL

[13] = Inhibition of Staphylococcus aureus NadD
[14] = target: Prostaglandin E2 receptor EP2 subtype (Mus musculus) (UniProt Q62053); assay: Inhibition of EP2 receptor-mediated mouse P388D1 macrophage activation assessed as inhibition of butaprost-induced TNF-alpha mRNA expression at 10 uM incubated for 1 hr prior to butaprost-challenge measured after 2 hrs by qRT-PCR analysis; how it was run: as §3
[15] = target: Prostaglandin E2 receptor EP4 subtype (Homo sapiens) (UniProt P35408); assay: Inhibition of human EP4 receptor overexpressed in rat C6G cells up to 40 uM by TR-FRET assay; format: cell-based
[16] = target: Prostaglandin E2 receptor EP2 subtype (Mus musculus) (UniProt Q62053); assay: Inhibition of EP2 receptor-mediated mouse P388D1 macrophage activation assessed as inhibition of butaprost-induced IL-17 mRNA expression at 10 uM incubated for 1 hr prior to butaprost-challenge measured after 2 hrs by qRT-PCR analysis; how it was run: as §3
[17] = target: Prostaglandin E2 receptor EP2 subtype (Mus musculus) (UniProt Q62053); assay: Inhibition of EP2 receptor-mediated mouse P388D1 macrophage activation assessed as inhibition of butaprost-induced IL-1beta mRNA expression at 10 uM incubated for 1 hr prior to butaprost-challenge measured after 2 hrs by qRT-PCR analysis; how it was run: as §3
[18] = Plasma concentration in C57BL/6 mouse at 10 mg/kg, po after 30 mins; format: ADME, organism-based; design: dose 10 mg/kg, route oral; how it was run: as §1
[19] = Aqueous solubility of the compound in PBS buffer at pH 7.0 by nephelometry; format: physicochemical
Brain [20] = assay: Drug uptake in C57BL/6 mouse brain at 5 mg/kg, ip after 1 to 2 hrs; format: ADME, organism-based; design: dose 5 mg/kg, route intraperitoneal; details: in vivo; how it was run: as §2
[21] = target: T2, Prostaglandin E2 receptor EP2 subtype; assay: Antagonist activity at human EP2 receptor overexpressed in rat C6 cells assessed as inhibition of PGE2-induced cAMP accumulation incubated for 10 mins prior to PGE2 addition measured after 40 mins by TR-FRET assay; format: functional, cell-based
[22] = target: Prostaglandin E2 receptor EP2 subtype (Mus musculus) (UniProt Q62053); assay: Inhibition of EP2 receptor-mediated mouse P388D1 macrophage activation assessed as inhibition of butaprost-induced IL-6 mRNA expression at 10 uM incubated for 1 hr prior to butaprost-challenge measured after 2 hrs by qRT-PCR analysis; how it was run: as §3
[23] = target: Prostaglandin E2 receptor EP2 subtype (Mus musculus) (UniProt Q62053); assay: Inhibition of EP2 receptor-mediated mouse P388D1 macrophage activation assessed as inhibition of butaprost-induced COX-2 mRNA expression at 10 uM incubated for 1 hr prior to butaprost-challenge measured after 2 hrs by qRT-PCR analysis; how it was run: as §3

CCc1nnc(NS(=O)(=O)c2ccc(NC(=S)NC(=O)/C=C/c3cccs3)cc2)s1
CC50 (C6): 330 µM | Kb [1]: 2260 nM

CCc1nnc(NS(=O)(=O)c2ccc(NC(=S)NC(=O)c3ccc(OC)cc3)cc2)s1
Kb [2]: 16.1 µM | CC50 (C6): 186 µM | Kb [1]: 1730 nM

CCc1nnc(NS(=O)(=O)c2ccc(NC(=S)NC(=O)/C=C/c3ccc(OC)cc3)cc2)s1
Kb [3]: 13 µM | Kb [2]: 46.6 µM | CC50 (C6): 365 µM | Kb [4]: 34.5 nM | Kb [1]: 360 nM

CCc1nnc(NS(=O)(=O)c2ccc(NC(=S)NC(=O)/C=C/c3ccccc3)cc2)s1
Kb [2]: 9.8 µM | CC50 (C6): 370 µM

COc1ccc(NS(=O)(=O)c2ccc(NC(=S)NC(=O)/C=C/c3ccc(C)cc3)cc2)nn1
Kb [3]: 20.5 µM | KB [2]: inactive | CC50 (C6): 150 µM | Kb [4]: 13.3 nM | Kb [1]: 360 nM

COc1cc(NS(=O)(=O)c2ccc(NC(=S)NC(=O)c3sc4cc(F)ccc4c3Cl)cc2)nc(OC)n1
Kb [3]: 0.7 µM | Kb [2]: 8.7 µM | CC50 (C6): 96 µM | Kb [4]: 108 nM | Kb [1]: 21000 nM

CCc1nnc(NS(=O)(=O)c2ccc(NC(=S)NC(=O)/C=C/c3ccc(F)cc3)cc2)s1
remaining at 1 h, up to 10 µM [5]: 40% | remaining at 1 h, up to 10 µM [6]: 40% | concentration at 0.5 h [7]: 30 µM | Drug uptake (Brain [8]): Not Active | inhibition [9]: Active | BPR (Nucleic Acid): 0.02 | Drug uptake (Brain [10]): Active | CC50 (C6): 326 µM | inhibition [11]: Active | inhibition [12]: inactive | pIC50 [13]: 5.35 | inhibition [14]: Active | inhibition [15]: inactive | inhibition [16]: Active | inhibition [17]: Active | concentration at 0.5 h [18]: 12 µM | solubility kinetic [19]: 71 µg/mL (≈ 144 µM) | Drug uptake (Brain [20]): Not Active | pIC50 [21]: 5.80 | inhibition [21]: Dose-dependent effect | inhibition [22]: Active | inhibition [23]: Active

COc1cc(NS(=O)(=O)c2ccc(NC(=S)NC(=O)c3cccs3)cc2)nc(OC)n1
Kb [2]: 25.2 µM | CC50 (C6): 258 µM | Kb [1]: 5900 nM

COc1cc(NS(=O)(=O)c2ccc(NC(=S)NC(=O)/C=C/c3ccc(F)cc3)cc2)ncn1
remaining at 1 h, up to 10 µM [5]: 40% | Kb [3]: 18.2 µM | remaining at 1 h, up to 10 µM [6]: 40% | KB [2]: inactive | CC50 (C6): 378 µM
